Assay results published in article PMC6339461 (Bioorganic & medicinal chemistry letters, 2018).
“Also recorded” adds a separate entry of the source.

Columns and labels:
[1] = solubility in DMSO and buffer; assay type: physicochemical; conditions: in both DMSO and buffer; compared with hit 7a
[2] = parallel artificial membrane permeability assay; assay type: in vitro ADME; conditions: for permeability, result in words: PAMPA
HepG2 = test: cytotoxicity in HepG2 cells; assay type: cell-based; conditions: concentrations up to 100 μM
HeLa = test: cytotoxicity in HeLa cells; assay type: cell-based; conditions: concentrations up to 100 μM
TDP2 = target: T1, TDP2 (Danio rerio, UniProt Q5XJA0); test: fluorescence-based biochemical assay measuring the catalytic activity of TDP2
T1 sequence (Q5XJA0 121-369): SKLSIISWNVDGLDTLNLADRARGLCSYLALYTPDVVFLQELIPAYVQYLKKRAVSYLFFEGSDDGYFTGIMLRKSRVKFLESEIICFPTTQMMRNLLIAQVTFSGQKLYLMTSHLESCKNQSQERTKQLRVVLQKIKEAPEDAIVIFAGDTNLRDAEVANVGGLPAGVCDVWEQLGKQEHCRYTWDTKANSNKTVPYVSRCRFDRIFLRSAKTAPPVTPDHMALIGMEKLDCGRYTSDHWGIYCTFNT
In short: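 TDP2 catalytic activity measured with a fluorescence read-out. IC50 values are the mean of three independent experiments, each run in triplicate.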

O=C(Nc1nc2cc(-c3ccccc3)ccn2n1)c1cccc([N+](=O)[O-])c1 [Compound 17a]
solubility profile, result in words [1]: better solubility profile

O=C(Nc1nc2cc(-c3ccccc3)ccn2n1)c1cccc(Cl)c1 [Compound 17e]
permeability, result in words [2]: borderline Pe value; also recorded: good cellular permeability | Pe value, times higher than that of 1 ([2]; relative to 1): about 10 times | permeability in PAMPA, fold higher than the hit compound ([2]; relative to hit compound): 6 fold | cytotoxicity in HepG2, result in words (HepG2): no cytotoxicity | cytotoxicity in HeLa, result in words (HeLa): no cytotoxicity

O=C(Nc1nc2cc(-c3ccccc3)ccn2n1)c1ccc(F)cc1Cl [Compound 17o]
TDP2 inhibition, result in words (TDP2): further reduced activity

O=C(Nc1nc2cc(-c3cccnc3)ccn2n1)c1cccc(Cl)c1 [Compound 17z]
permeability, result in words [2]: good cellular permeability; also recorded: excellent cell permeability | fold increase in permeability versus 17e ([2]; relative to 17e): 7 fold | cytotoxicity in HepG2, result in words (HepG2): no cytotoxicity | cytotoxicity in HeLa, result in words (HeLa): no cytotoxicity
